Calls of active or inactive are those of the source. The calls are words filed in the database; no cut-off is given here.
Legend:
Substance-P receptor [1] = molecular target: T1, Substance-P receptor (Homo sapiens, UniProt P25103); assay: Displacement of [125I]L-703606 from human NK1 expressed in CHO cells; type: cell-based
Substance-P receptor [2] = molecular target: T1, Substance-P receptor; assay: Displacement of [125I]L-703606 from human NK1 expressed in CHO cells in presence of 50% human serum; type: cell-based
Meriones unguiculatus [3] = assay: Brain penetration in gerbils assessed as inhibition of GR-73632-induced foot tapping at 1 mg/kg, iv; type: functional
Outline: (§1)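 Gerbils receive the test compound by iv injection. Hindlimb thumping (foot tapping) is then elicited by central administration of an NK1 agonist. Inhibition of the thumping is scored as % inhibition at 0 h after 1 mg/kg iv, or at 24 h after 3 mg/kg. Dose titrations at 0 and 24 h give an ID50.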

Substance-P receptor [4] = molecular target: T1, Substance-P receptor; assay: Displacement of [125I]L-703606 from human NK1 expressed in CHO cells at 0.1 uM; type: cell-based
Meriones unguiculatus [5] = assay: Brain penetration in gerbils assessed as inhibition of GR-73632-induced foot tapping at 3 mg/kg, iv after 24 hrs; type: functional; outline: as §1
Substance-P receptor [6] = molecular target: T1, Substance-P receptor; assay: Displacement of [125I]L-703606 from human NK1 expressed in CHO cells in presence of 50% human serum at 0.1 uM; type: cell-based
Meriones unguiculatus [7] = species on record: Meriones unguiculatus; assay: Brain penetration in gerbils assessed as inhibition of GR-73632-induced foot tapping; type: functional; conditions: read-out: ID50 (the source's name); outline: as §1

T1 sequence (P25103 whole entry): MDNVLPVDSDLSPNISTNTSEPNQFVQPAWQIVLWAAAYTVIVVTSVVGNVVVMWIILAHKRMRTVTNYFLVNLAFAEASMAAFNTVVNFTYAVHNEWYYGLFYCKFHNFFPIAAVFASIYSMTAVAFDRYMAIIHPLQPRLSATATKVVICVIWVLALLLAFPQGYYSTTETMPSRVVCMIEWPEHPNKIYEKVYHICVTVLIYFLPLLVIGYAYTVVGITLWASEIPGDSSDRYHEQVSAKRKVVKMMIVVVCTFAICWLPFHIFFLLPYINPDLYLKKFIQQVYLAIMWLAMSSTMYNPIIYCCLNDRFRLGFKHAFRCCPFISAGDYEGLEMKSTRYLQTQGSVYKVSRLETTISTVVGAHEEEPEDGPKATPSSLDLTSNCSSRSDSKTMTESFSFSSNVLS

`C[C@@H](O[C@H]1CN2C(=O)OC[C@@H]2[C@@H]1c1ccccc1)c1cc(C(F)(F)F)cc(C(F)(F)F)c1` showed an IC50 (Substance-P receptor [1]) of 0.27 nM, an Activity (Substance-P receptor [2]) of 37 nM and an inhibition in vivo at 1 mg/kg (Meriones unguiculatus [3]) of 2.5%.

With `C[C@H](O[C@H]1CN(C(=O)OC(C)(C)C)[C@@H](CO)[C@@H]1c1ccccc1)c1cc(C(F)(F)F)cc(C(F)(F)F)c1` the Activity (Substance-P receptor [4]) was 26%.

With `C[C@H](O[C@H]1[C@H](c2ccccc2)CN(C(=O)OC(C)(C)C)[C@H]1CO)c1cc(C(F)(F)F)cc(C(F)(F)F)c1` the Activity (Substance-P receptor [4]) was 13%.

In the case of `C[C@@H](O[C@@H]1[C@@H](c2ccc(F)cc2)CN2C(=O)OC[C@@H]12)c1cc(C(F)(F)F)cc(C(F)(F)F)c1`, the IC50 (Substance-P receptor [1]) is reported as 0.33 nM, the Activity (Substance-P receptor [2]) is reported as 57 nM and the Activity (Meriones unguiculatus [3]) is reported as “inactive”.

Work on `C[C@@H](O[C@@H]1[C@@H](c2ccccc2)CN(C(=O)OC(C)(C)C)[C@H]1CO)c1cc(C(F)(F)F)cc(C(F)(F)F)c1` yielded an IC50 (Substance-P receptor [1]) of 3.6 nM.

Work on `C[C@@H](O[C@H]1[C@H](c2ccc(F)cc2)CN(C(=O)OC(C)(C)C)[C@H]1CO)c1cc(C(F)(F)F)cc(C(F)(F)F)c1` yielded an IC50 (Substance-P receptor [1]) of 4.4 nM.

Work on `C[C@@H](O[C@@H]1[C@@H](c2ccc(F)cc2)CN(C(=O)OC(C)(C)C)[C@H]1CO)c1cc(C(F)(F)F)cc(C(F)(F)F)c1` yielded an IC50 (Substance-P receptor [1]) of 1.2 nM.

Work on `C[C@@H](O[C@H]1CN(C(=O)OC(C)(C)C)[C@@H](CO)[C@@H]1c1ccc(F)cc1)c1cc(C(F)(F)F)cc(C(F)(F)F)c1` yielded an IC50 (Substance-P receptor [1]) of 0.28 nM, an inhibition in vivo at 3 mg/kg (Meriones unguiculatus [5]) of 0% and an inhibition in vivo at 1 mg/kg (Meriones unguiculatus [3]) of 16%.

`C[C@@H](O[C@H]1CN2C(=O)NC[C@H]2[C@@H]1c1ccc(F)cc1)c1cc(C(F)(F)F)cc(C(F)(F)F)c1` gave an IC50 (Substance-P receptor [1]) of 0.06 nM, an inhibition in vivo at 3 mg/kg (Meriones unguiculatus [5]) of 8% and an Activity (Substance-P receptor [2]) of 2 nM. It also gave an inhibition in vivo at 1 mg/kg (Meriones unguiculatus [3]) of 100%.

With `C[C@H](O[C@@H]1[C@@H](c2ccc(F)cc2)CN(C(=O)OC(C)(C)C)[C@H]1CO)c1cc(C(F)(F)F)cc(C(F)(F)F)c1` the Activity (Substance-P receptor [4]) was 41%.

`C[C@@H](O[C@@H]1[C@@H](c2ccccc2)CN2C(=O)OC[C@@H]12)c1cc(C(F)(F)F)cc(C(F)(F)F)c1` was tested, and the Activity (Substance-P receptor [6]) was 25%, the IC50 (Substance-P receptor [1]) was 1.3 nM and the Activity (Meriones unguiculatus [3]) was “inactive”.

Work on `C[C@@H](O[C@H]1CN(C(=O)OC(C)(C)C)[C@@H](CO)[C@@H]1c1ccccc1)c1cc(C(F)(F)F)cc(C(F)(F)F)c1` yielded an IC50 (Substance-P receptor [1]) of 0.63 nM.

In the case of `C[C@@H](O[C@H]1CN2C(=O)N(Cc3ccccc3)C[C@H]2[C@@H]1c1ccc(F)cc1)c1cc(C(F)(F)F)cc(C(F)(F)F)c1`, the IC50 (Substance-P receptor [1]) is reported as 2.7 nM, the Activity (Substance-P receptor [2]) is reported as “inactive” and the Activity (Meriones unguiculatus [3]) is reported as “inactive”.

In the case of `C[C@@H](O[C@H]1[C@H](c2ccccc2)CN(C(=O)OC(C)(C)C)[C@H]1CO)c1cc(C(F)(F)F)cc(C(F)(F)F)c1`, the IC50 (Substance-P receptor [1]) is reported as 7.8 nM.

With `C[C@@H](O[C@@H]1[C@@H](c2ccccc2)CN2C(=O)OC[C@H]12)c1cc(C(F)(F)F)cc(C(F)(F)F)c1` the Activity (Substance-P receptor [6]) was 31%, the IC50 (Substance-P receptor [1]) was 1.5 nM and the Activity (Meriones unguiculatus [3]) was “inactive”.

For `C[C@@H](O[C@@H]1[C@@H](c2ccc(F)cc2)CN2C(=O)OC[C@H]12)c1cc(C(F)(F)F)cc(C(F)(F)F)c1`, the IC50 (Substance-P receptor [1]) was 1 nM, the Activity (Substance-P receptor [2]) was “inactive” and the Activity (Meriones unguiculatus [3]) was “inactive”.

For `C[C@H](O[C@H]1[C@H](c2ccc(F)cc2)CN(C(=O)OC(C)(C)C)[C@H]1CO)c1cc(C(F)(F)F)cc(C(F)(F)F)c1`, the Activity (Substance-P receptor [4]) was 39%.

For `C[C@H](O[C@@H]1[C@@H](c2ccccc2)CN(C(=O)OC(C)(C)C)[C@H]1CO)c1cc(C(F)(F)F)cc(C(F)(F)F)c1`, the Activity (Substance-P receptor [4]) was 26%.

`C[C@@H](O[C@H]1CN2C(=O)OC[C@@H]2[C@@H]1c1ccc(F)cc1)c1cc(C(F)(F)F)cc(C(F)(F)F)c1` was tested, and the IC50 (Substance-P receptor [1]) was 0.14 nM, the inhibition in vivo at 3 mg/kg (Meriones unguiculatus [5]) was 0% and the Activity (Substance-P receptor [2]) was 37 nM. The inhibition in vivo at 1 mg/kg (Meriones unguiculatus [3]) was 49%.

Work on `C[C@H](O[C@H]1CN(C(=O)OC(C)(C)C)[C@@H](CO)[C@@H]1c1ccc(F)cc1)c1cc(C(F)(F)F)cc(C(F)(F)F)c1` yielded an Activity (Substance-P receptor [4]) of 92%.

`C[C@@H](O[C@H]1CN2C(=O)CC[C@H]2[C@@H]1c1ccc(F)cc1)c1cc(C(F)(F)F)cc(C(F)(F)F)c1` showed an IC50 (Substance-P receptor [1]) of 0.06 nM, an inhibition in vivo at 3 mg/kg (Meriones unguiculatus [5]) of 100% and an Activity (Substance-P receptor [2]) of 2.2 nM. It also gave an ED50 (Meriones unguiculatus [7]) of 0.03 mg/kg and an inhibition in vivo at 1 mg/kg (Meriones unguiculatus [3]) of 100%.

With `C[C@@H](O[C@H]1CN2C(=O)N(C)C[C@H]2[C@@H]1c1ccc(F)cc1)c1cc(C(F)(F)F)cc(C(F)(F)F)c1` the IC50 (Substance-P receptor [1]) was 0.88 nM, the Activity (Substance-P receptor [2]) was 32 nM and the Activity (Meriones unguiculatus [3]) was “inactive”.

Source: ChEMBL document CHEMBL1142272, “Fused bicyclic pyrrolizinones as new scaffolds for human NK1 antagonists” (Bioorg Med Chem, 2008)
